Source: ChEMBL document CHEMBL4680287, “Ibrexafungerp: An orally active β-1,3-glucan synthesis inhibitor” (Bioorg Med Chem Lett, 2021)
Converted amounts (≈) assume the structure as drawn.

Tests used:
[1] = system: Aspergillus fumigatus; experiment: Antifungal activity against Aspergillus fumigatus MF5668 infected in DBA/2N mouse assessed as mouse survival at 1.56 mg/kg, ip bid administered for 7 days starting from 15 to 30 mins post infection and measured up to 21 days relative to control; type: functional; details: 168 h, time 7 day
Outline: (§1)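 DBA/2N mice were infected IV with A. fumigatus MF5668 (6.7 x 10^5 CFU/mouse) and treated IP bid for 7 days. Percent survival per dose group was scored at the end of the 21-day survival model and compared with the sham-treated control group.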

[2] = Clearance in mouse; type: ADME, organism-based; details: in vivo
[3] = system: Aspergillus fumigatus; experiment: Antifungal activity against Aspergillus fumigatus MF5668 infected in DBA/2N mouse assessed as mean survival time at 12.5 mg/kg, ip bid administered for 7 days starting from 15 to 30 mins post infection and measured up to 21 days; type: functional; details: time 7 day
Outline: (§2)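 DBA/2N mice were challenged IV with A. fumigatus MF5668 at 6.7 x 10^5 CFU/mouse, then dosed IP twice daily for 7 days. Survival was followed over a 21-day model, and mean survival time in days was recorded per dose group. A sham-treated control group was run alongside.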

[4] = system: Aspergillus fumigatus; experiment: Antifungal activity against Aspergillus fumigatus MF5668 infected in DBA/2N mouse assessed as mouse survival at 3.125 mg/kg, ip bid administered for 7 days starting from 15 to 30 mins post infection and measured up to 21 days relative to control; type: functional; details: 168 h, time 7 day; outline: as §1
[5] = system: Candida albicans; experiment: Antifungal activity against Candida albicans MY1055 infected in DBA/2 mouse model of disseminated candidiasis assessed as reduction in fungal burden in kidney by measuring log change in colony forming units at 12.5 mg/kg, po bid for 7 days by TOKA; type: functional; details: time 7 day
Outline: (§3)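 Murine disseminated candidiasis model (TOKA) in mice challenged with C. albicans MY1055 at 2.44 x 10^4 CFU/mouse. Dosed PO, or IP where stated. Kidneys collected aseptically 7 days after challenge and CFUs/g counted. Change in log CFU/g is relative to sham-treated controls; significance by two-tailed t test. Clearance is the percentage of kidneys below the detection limit.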

[6] = system: Aspergillus fumigatus; experiment: Antifungal activity against Aspergillus fumigatus MF5668 assessed inhibition of fungal growth by measuring morphological changes measured after 24 hrs by microscopy; type: functional; details: read-out: MEC
Outline: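 Microdilution per CLSI protocols in RPMI medium. Read-out is the minimum effective concentration (MEC). Run without serum and with 50% human serum.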

[7] = Inhibition of beta-1,3-glucan synthase in Candida albicans MY1055 microsomal membrane assessed as inhibition of TCA-insoluble material formation using UDP-[3H]-glucose as substrate incubated for 2 hrs in presence of GTP by radioactivity-based assay; type: microsomes, Microsome
Outline: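 GS IC50 measured using Candida albicans MY1055 microsomal membrane fragments as the enzyme source.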

[8] = system: Aspergillus fumigatus; experiment: Antifungal activity against Aspergillus fumigatus MF5668 infected in DBA/2N mouse assessed as mean survival time at 3.125 mg/kg, ip bid administered for 7 days starting from 15 to 30 mins post infection and measured up to 21 days; type: functional; details: time 7 day; outline: as §2
[9] = system: Aspergillus fumigatus; experiment: Antifungal activity against Aspergillus fumigatus MF5668 infected in DBA/2N mouse assessed as mean survival time at 1.56 mg/kg, ip bid administered for 7 days starting from 15 to 30 mins post infection and measured up to 21 days; type: functional; details: time 7 day; outline: as §2
[10] = system: Aspergillus fumigatus; experiment: Antifungal activity against Aspergillus fumigatus MF5668 infected in DBA/2N mouse assessed as mouse survival at 6.25 mg/kg, ip bid administered for 7 days starting from 15 to 30 mins post infection and measured up to 21 days relative to control; type: functional; details: 168 h, time 7 day; outline: as §1
[11] = Half life in rat; type: ADME; details: in vivo
[12] = Clearance in rat; type: ADME; details: in vivo
[13] = system: Aspergillus fumigatus; experiment: Antifungal activity against Aspergillus fumigatus MF5668 infected in DBA/2N mouse assessed as mouse survival at 12.5 mg/kg, ip bid administered for 7 days starting from 15 to 30 mins post infection and measured up to 21 days relative to control; type: functional; details: 168 h, time 7 day; outline: as §1
[14] = system: Aspergillus fumigatus; experiment: Antifungal activity against Aspergillus fumigatus MF5668 infected in ip dosed DBA/2N mouse assessed as 50% mouse survival administered bid administered for 7 days starting from 15 to 30 mins post infection and measured up to 21 days; details: 168 h
[15] = system: Candida albicans; experiment: Antifungal activity against Candida albicans MY1055 infected in DBA/2 mouse model of disseminated candidiasis assessed as reduction in fungal burden in kidney by measuring log change in colony forming units at 6.25 mg/kg, po bid for 7 days by TOKA; type: functional; details: time 7 day; outline: as §3
[16] = system: Candida albicans; experiment: Antifungal activity against Candida albicans MY1055 infected in ip dosed DBA/2 mouse model of disseminated candidiasis assessed as reduction in fungal burden in kidney administered bid for 7 days by TOKA; type: functional; details: 168 h, time 7 day; outline: as §3
[17] = system: Candida albicans; experiment: Antifungal activity against Candida albicans MY1055 infected in DBA/2 mouse model of disseminated candidiasis assessed as reduction in fungal burden in kidney by measuring log change in colony forming units at 12.5 mg/kg, ip bid for 7 days by TOKA; type: functional; details: time 7 day; outline: as §3
[18] = Dose normalized AUC in po dosed mouse; type: ADME, organism-based; details: in vivo
[19] = system: Aspergillus fumigatus; experiment: Antifungal activity against Aspergillus fumigatus MF5668 infected in DBA/2N mouse assessed as mean survival time at 6.25 mg/kg, ip bid administered for 7 days starting from 15 to 30 mins post infection and measured up to 21 days; type: functional; details: time 7 day; outline: as §2
[20] = Half life in mouse; type: ADME, organism-based; details: in vivo
[21] = system: Aspergillus fumigatus; experiment: Antifungal activity against Aspergillus fumigatus MF5668 infected in ip dosed DBA/2N mouse assessed as 90% mouse survival administered bid administered for 7 days starting from 15 to 30 mins post infection and measured up to 21 days; type: functional; details: 168 h, time 7 day
[22] = system: Candida albicans; experiment: Antifungal activity against Candida albicans MY1055 assessed as fungal growth inhibition measured after 24 hrs by liquid microdilution method; type: functional
Outline: (§4)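 Broth microdilution per CLSI protocols in RPMI medium. Read-out is the MIC, the lowest concentration completely inhibiting fungal growth. Run without serum and with added serum.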

[23] = Dose normalized AUC in po dosed rat; type: ADME, organism-based; details: in vivo
[24] = system: Candida albicans; experiment: Antifungal activity against Candida albicans MY1055 assessed as fungal growth inhibition measured after 24 hrs in presence of 50% mouse serum by liquid microdilution method; type: functional; outline: as §4
[25] = Oral bioavailability in rat; type: ADME, organism-based; details: in vivo
Outline: (§5)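 Oral bioavailability calculated as oral AUC normalized to the IV dose, divided by the IV AUC.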

[26] = system: Candida albicans; experiment: Antifungal activity against Candida albicans MY1055 infected in DBA/2 mouse model of disseminated candidiasis assessed as reduction in fungal burden in kidney by measuring log change in colony forming units at 25 mg/kg, po bid for 7 days by TOKA; type: functional; details: time 7 day; outline: as §3
[27] = Oral bioavailability in mouse; type: ADME, organism-based; details: in vivo; outline: as §5
[28] = system: Candida albicans; experiment: Antifungal activity against Candida albicans MY1055 infected in DBA/2 mouse model of disseminated candidiasis assessed as reduction in fungal burden in kidney by measuring log change in colony forming units at 0.03 mg/kg, po bid for 7 days by TOKA; type: functional; details: time 7 day; outline: as §3
[29] = system: Aspergillus fumigatus; experiment: Antifungal activity against Aspergillus fumigatus MF5668 infected in DBA/2N mouse assessed as mean survival time at 0.125 mg/kg, ip bid administered for 7 days starting from 15 to 30 mins post infection and measured up to 21 days; type: functional; details: time 7 day; outline: as §2
[30] = system: Aspergillus fumigatus; experiment: Antifungal activity against Aspergillus fumigatus MF5668 infected in DBA/2N mouse assessed as mean survival time at 0.03 mg/kg, ip bid administered for 7 days starting from 15 to 30 mins post infection and measured up to 21 days; type: functional; details: time 7 day; outline: as §2
[31] = system: Aspergillus fumigatus; experiment: Antifungal activity against Aspergillus fumigatus MF5668 infected in DBA/2N mouse assessed as mouse survival at 0.5 mg/kg, ip bid administered for 7 days starting from 15 to 30 mins post infection and measured up to 21 days relative to control; type: functional; details: 168 h, time 7 day; outline: as §1
[32] = system: Aspergillus fumigatus; experiment: Antifungal activity against Aspergillus fumigatus MF5668 infected in DBA/2N mouse assessed as mouse survival at 0.03 mg/kg, ip bid administered for 7 days starting from 15 to 30 mins post infection and measured up to 21 days relative to control; type: functional; details: 168 h, time 7 day; outline: as §1
[33] = system: Candida albicans; experiment: Antifungal activity against Candida albicans MY1055 infected in DBA/2 mouse model of disseminated candidiasis assessed as reduction in fungal burden in kidney by measuring log change in colony forming units at 0.125 mg/kg, po bid for 7 days by TOKA; type: functional; details: time 7 day; outline: as §3
[34] = system: Candida albicans; experiment: Antifungal activity against Candida albicans MY1055 infected in DBA/2 mouse model of disseminated candidiasis assessed as reduction in fungal burden in kidney by measuring log change in colony forming units at […], po bid for 7 days by TOKA; type: functional; details: time 7 day; outline: as §3
[35] = system: Candida albicans; experiment: Antifungal activity against Candida albicans MY1055 infected in DBA/2 mouse model of disseminated candidiasis assessed as reduction in fungal burden in kidney by measuring log change in colony forming units at 0.5 mg/kg, ip bid for 7 days by TOKA; type: functional; details: time 7 day; outline: as §3
[36] = system: Candida albicans; experiment: Antifungal activity against Candida albicans MY1055 infected in DBA/2 mouse model of disseminated candidiasis assessed as reduction in fungal burden in kidney by measuring log change in colony forming units at 0.03 mg/kg, ip bid for 7 days by TOKA; type: functional; details: time 7 day; outline: as §3
[37] = system: Candida albicans; experiment: Antifungal activity against Candida albicans MY1055 infected in DBA/2 mouse model of disseminated candidiasis assessed as reduction in fungal burden in kidney by measuring log change in colony forming units at 0.0078 mg/kg, ip bid for 7 days by TOKA; type: functional; details: time 7 day; outline: as §3
[38] = system: Aspergillus fumigatus; experiment: Antifungal activity against Aspergillus fumigatus MF5668 infected in DBA/2N mouse assessed as mouse survival at 2 mg/kg, ip bid administered for 7 days starting from 15 to 30 mins post infection and measured up to 21 days relative to control; type: functional; details: 168 h, time 7 day; outline: as §1
[39] = system: Aspergillus fumigatus; experiment: Antifungal activity against Aspergillus fumigatus MF5668 infected in DBA/2N mouse assessed as mouse survival at 0.125 mg/kg, ip bid administered for 7 days starting from 15 to 30 mins post infection and measured up to 21 days relative to control; type: functional; details: 168 h, time 7 day; outline: as §1
[40] = system: Candida albicans; experiment: Antifungal activity against Candida albicans MY1055 infected in DBA/2 mouse model of disseminated candidiasis assessed as reduction in fungal burden in kidney by measuring log change in colony forming units at 0.125 mg/kg, ip bid for 7 days by TOKA; type: functional; details: time 7 day; outline: as §3

CC(C)[C@@H](C)[C@@]1(C)CC[C@]2(C)[C@H]3CC[C@@H]4[C@@]5(COC[C@@]4(C)[C@@H](OCC4(N)CCOCC4)[C@H](n4ncnc4-c4ccncc4)C5)C3=CC[C@@]2(C)[C@@H]1C(=O)O
survival at 1.56 mg/kg [1]: 0% | clearance [2]: 18 mL/min/kg | MST [3]: 14.6 days | survival at 3.125 mg/kg [4]: 10% | Activity [5]: -3.1 deltalog10CFU | minimal effective concentration [6]: < 0.03 µg/mL | IC50 [7]: 0.002 µg/mL | MST [8]: 7.3 days | MST [9]: 4.1 days | survival at 6.25 mg/kg [10]: 40% | half-life [11]: 1.9 h | clearance [12]: 20 mL/min/kg | survival at 12.5 mg/kg [13]: 60% | ED50 [14]: 11 mg/kg | Activity [15]: -1.4 deltalog10CFU | ED99 [16]: 3.8 mg/kg | Activity [17]: -4 deltalog10CFU | AUC/dose [18]: 0.18 µM·kg·h/mg | MST [19]: 12.5 days | half-life [20]: 2.1 h | ED90 [21]: 26 mg/kg | MIC [22]: < 0.03 µg/mL | AUC/dose [23]: 0.34 µM·kg·h/mg | MIC [24]: 0.25 µg/mL | bioavailability [25]: 30% | Activity [26]: -3.9 deltalog10CFU | bioavailability [27]: 13%

CC[C@H](C)C[C@H](C)CCCCCCCCC(=O)N[C@H]1C[C@@H](O)[C@@H](NCCN)NC(=O)[C@@H]2[C@@H](O)CCN2C(=O)[C@H]([C@H](O)CCN)NC(=O)[C@H]([C@H](O)[C@@H](O)c2ccc(O)cc2)NC(=O)[C@@H]2C[C@@H](O)CN2C(=O)[C@H]([C@@H](C)O)NC1=O [CASPOFUNGIN]
minimal effective concentration [6]: < 0.03 µg/mL | Activity [28]: -2.3 deltalog10CFU | MST [29]: 14.7 days | MST [30]: 13.1 days | survival at 0.5 mg/kg [31]: 90% | survival at 0.03 mg/kg [32]: 50% | Activity [33]: -4.2 deltalog10CFU | Activity [34]: -4.2 deltalog10CFU | IC50 [7]: 0.001 µg/mL | Activity [35]: -3.96 deltalog10CFU | Activity [36]: -3.28 deltalog10CFU | Activity [37]: -3.62 deltalog10CFU | survival at 2 mg/kg [38]: 90% | survival at 0.125 mg/kg [39]: 60% | ED50 [14]: 0.07 mg/kg | ED99 [16]: < 0.0001 mg/kg | ED90 [21]: 0.83 mg/kg | MIC [22]: 0.06 µg/mL (≈ 0.0549 µM) | MIC [24]: 0.25 µg/mL | Activity [40]: -4 deltalog10CFU
